Where a name gives a salt, the structure may show the parent alone.
How the values were obtained:
PC-3 cells = assay: IC50 determination, SRB cell density assay, PC-3; format: cell-based; details: Homo sapiens
How it was run: (§1)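 Cells were seeded in 96-well plates (PC-3 at 3 × 10³, T47D at 5 × 10³) and left overnight. They were exposed 72 h at 37 °C to increasing test compound concentrations with DMSO vehicle, washed, then regrown 48 h in fresh medium. Readout was by SRB: TCA fixation overnight, 0.5% SRB for 20 min, acetic acid washes, dye dissolved in 10 mM Tris, OD at 560 nm. Density was taken relative to untreated cells (100%). Runs were in triplicate, and IC50 came from a four-parameter nonlinear fit.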

T47D cells [1] = assay: IC50 determination, SRB cell density assay, T47D; format: cell-based; details: Homo sapiens
How it was run: as §1

[2] = test system: GRPR mRNA in PC-3 xenografts; assay: Ex-vivo GRPR mRNA expression in PC-3 xenografts; parameters: species or system NMRI-Foxn1 nu/nu mice; details: PC-3 xenografts after third cycle of DTX 5 mg/kg; RT-qPCR
How it was run: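 PC-3 xenografts came from male nude mice given taxane 5 mg/kg or placebo (polysorbate-80 1:1 in 5% glucose) weekly for 3 weeks, N = 4. After the final SPECT/CT scan, each tumor was halved. One half was processed for GRPR mRNA by RT-qPCR and compared with placebo.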

[3] = test system: GRPR mRNA in T47D xenografts; assay: Ex-vivo GRPR mRNA expression in T47D xenografts; parameters: species or system NMRI-Foxn1 nu/nu mice; details: T47D tumors from DXR-treated animals (5 mg/kg, 2 cycles); RT-qPCR
How it was run: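 T47D xenografts came from estradiol-supplemented female nude mice given anthracycline 5 mg/kg or placebo weekly for 2 weeks. After the last SPECT/CT scan, each tumor was halved. One half was used for GRPR mRNA by RT-qPCR against placebo.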

T47D cells [4] = assay: Sensitivity to GRPR-mediated radionuclide therapy, T47D; format: cell-based, human; details: 50 MBq, 1 h, SRB after 6 days
How it was run: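 T47D cells were pretreated 72 h with anthracycline or vehicle (0.4% DMSO), then regrown 24 h. Next, 3 × 10⁶ cells were seeded in T25 flasks and the following day exposed 1 h at 37 °C to 50 MBq/ml ¹⁷⁷Lu-labelled GRPR tracer, [¹⁷⁷Lu]Lu-DTPA (specificity control) or medium. Cells were scraped and re-seeded at 4 × 10³ per well, grown 6 days, then read by SRB. Density was taken versus medium-treated cells within each pretreatment group, from three independent experiments in triplicate.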

Row | SMILES | IC50 (PC-3 cells) [nM] | IC50 (T47D cells [1]) [nM] | GRPR mRNA levels in xenografts versus placebo [2] | GRPR mRNA expression in xenografts versus placebo [3] | Cell density relative to medium-treated cells (T47D cells [4]; DXR-pretreated T47D cells) | Cell density relative to medium-treated cells (T47D cells [4]; vehicle and DXR pretreated T47D cells)
1 | CC(=O)O[C@@]12CO[C@@H]1C[C@H](O)[C@@]1(C)C(=O)[C@H](O)C3=C(C)[C@@H](OC(=O)[C@H](O)[C@@H](NC(=O)OC(C)(C)C)c4ccccc4)C[C@@](O)([C@@H](OC(=O)c4ccccc4)[C@H]21)C3(C)C [DTX, anhydrous docetaxel] | 14.1 ± 3.72 | 0.94 ± 0.39 | similar | – | – | –
2 | COc1cccc2c1C(=O)c1c(O)c3c(c(O)c1C2=O)C[C@@](O)(C(=O)CO)C[C@@H]3O[C@H]1C[C@H](N)[C@H](O)[C@H](C)O1 [DXR, doxorubicin hydrochloride] | – | 22.3 ± 7.04 | – | increased GRPR mRNA expression | – | –
3 | O=C([O-])CN(CCN(CC(=O)[O-])CC(=O)[O-])CCN(CC(=O)[O-])CC(=O)[O-].[177Lu+3] [[^177Lu]Lu-DTPA] | – | – | – | – | slightly higher compared to the other conditions | no effect was observed
